In ChEMBL document CHEMBL1156077, “Piperazinyl-glutamate-pyrimidines as potent P2Y12 antagonists for inhibition of platelet aggregation” (Bioorg Med Chem Lett, 2009):

What was measured:
[1] = Selectivity for human P2Y12 receptor over P2Y13
[2] = Selectivity for human P2Y12 receptor over P2Y1
P2Y purinoceptor 12 [3] = molecular target: T1, P2Y purinoceptor 12 (Homo sapiens, UniProt Q9H244); experiment: Ratio of compound IC50 to AZD-6140 IC50 for P2Y12 receptor in human platelet rich plasma assessed as inhibition of ADP-induced platelet aggregation by light transmission aggregometry
In short: (§1)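 Human platelet-rich plasma was pre-incubated 5 min at 37 °C with compound across seven concentrations (10 down to 0.156). Aggregation was started with ADP (20, final) and followed by light transmission at 626 nm for 15 min at 37 °C. Duplicate concentration-response data were read at the 15-min end-point. IC50 was divided by the IC50 of AZD-6140 run on the same plate.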

P2Y purinoceptor 12 [4] = molecular target: T1, P2Y purinoceptor 12; experiment: Ratio of compound IC50 to thienopyrimidine IC50 for P2Y12 receptor in human platelet rich plasma assessed as inhibition of ADP-induced platelet aggregation by light transmission aggregometry
In short: as §1, with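 “the thienopyrimidine reference” for “AZD-6140”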

P2Y purinoceptor 12 [5] = molecular target: T1, P2Y purinoceptor 12; experiment: Binding affinity at human recombinant P2Y12 receptor expressed in CHO cells by radioligand binding assay; format: cell-based
In short: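 Washed membranes from CHO cells transfected with synthetic human P2Y12 gene. Compounds as 7-point threefold dilutions, triplicate, 1 h at room temperature. Nonspecific binding defined with 300 nM 2-MeSADP. Filtered, washed with ice-cold Tris pH 7.4. Single-site fit; IC50 converted to Ki by Cheng–Prusoff, geometric mean of n≥2.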

T1 sequence (Q9H244 whole entry): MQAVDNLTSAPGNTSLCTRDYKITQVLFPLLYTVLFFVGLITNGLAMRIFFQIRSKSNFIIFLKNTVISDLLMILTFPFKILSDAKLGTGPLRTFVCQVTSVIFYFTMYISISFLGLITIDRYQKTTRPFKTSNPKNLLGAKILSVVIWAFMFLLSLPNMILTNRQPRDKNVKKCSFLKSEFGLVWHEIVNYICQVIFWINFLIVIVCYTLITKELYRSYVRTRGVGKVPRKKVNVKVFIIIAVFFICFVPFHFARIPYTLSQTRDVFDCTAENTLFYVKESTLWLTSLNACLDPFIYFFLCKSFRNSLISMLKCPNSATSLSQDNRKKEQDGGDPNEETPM

fold change (FC) [1] | fold change (FC) [2] | Ratio IC50 (P2Y purinoceptor 12 [3]) | Ratio IC50 (P2Y purinoceptor 12 [4]) | Ki (P2Y purinoceptor 12 [5]) [nM] | Structure (SMILES)
> 340 | > 340 | 0.4 | 0.1 | 2.7 | CCCCCOC(=O)N1CCN(C(=O)[C@H](CCC(=O)O)NC(=O)c2cc(N3CCC(CCN)CC3)nc(-c3ccccc3)n2)CC1
> 340 | > 340 | 0.8 | 0.2 | 5.3 | CCCCCOC(=O)N1CCN(C(=O)[C@H](CCC(=O)O)NC(=O)c2cc(N3CCC(OCCOC)CC3)nc(-c3ccccc3)n2)CC1
> 340 | > 340 | 0.3 | 0.1 | 2.5 | CCCCCOC(=O)N1CCN(C(=O)[C@H](CCC(=O)O)NC(=O)c2cc(N3CCC(C(=O)N(C)C)CC3)nc(-c3ccccc3)n2)CC1
> 340 | > 340 | 0.4 | 0.08 | 0.7 | CCCCOC(=O)N1CCN(C(=O)[C@H](CCC(=O)O)NC(=O)c2cc(N3CCC(C(=O)N4CCCC4)CC3)nc(-c3ccccc3)n2)CC1
> 340 | > 340 | 5.4 | 1.3 | 10.2 | CCCCCOC(=O)N1CCN(C(=O)[C@H](CCC(=O)O)NC(=O)c2cc(N3CCC(CCOC)CC3)nc(-c3ccccc3)n2)CC1
> 340 | > 340 | 1.2 | 0.3 | 4.3 | CCCCCOC(=O)N1CCN(C(=O)[C@H](CCC(=O)O)NC(=O)c2cc(N3CCC(COCCOC)CC3)nc(-c3ccccc3)n2)CC1
> 340 | > 340 | 1.3 | 0.3 | 2.7 | CCCCCOC(=O)N1CCN(C(=O)[C@H](CCC(=O)O)NC(=O)c2cc(N3CCN(C)CC3)nc(-c3ccccc3)n2)CC1
> 340 | > 340 | 0.3 | 0.04 | 0.83 | CCCCCOC(=O)N1CCN(C(=O)[C@H](CCC(=O)O)NC(=O)c2cc(N3CCC(C(=O)N4CCC4)CC3)nc(-c3ccccc3)n2)CC1
> 340 | > 340 | 1 | 0.3 | 3.7 | CCCCCOC(=O)N1CCN(C(=O)[C@H](CCC(=O)O)NC(=O)c2cc(N3CCN(C(C)=O)CC3)nc(-c3ccccc3)n2)CC1
> 340 | > 340 | 1.1 | 0.2 | 1.3 | CCCCOC(=O)N1CCN(C(=O)[C@H](CCC(=O)O)NC(=O)c2cc(N3CCC(C(=O)N(C)C)CC3)nc(-c3ccccc3)n2)CC1
> 340 | > 340 | 0.8 | 0.2 | 0.61 | CCCCCOC(=O)N1CCN(C(=O)[C@H](CCC(=O)O)NC(=O)c2cc(N3CCC(CN(CC)CC)CC3)nc(-c3ccccc3)n2)CC1
> 340 | > 340 | 0.4 | 0.1 | 2.8 | CCCCCOC(=O)N1CCN(C(=O)[C@H](CCC(=O)O)NC(=O)c2cc(N3CCC(CCN(C)C)CC3)nc(-c3ccccc3)n2)CC1
> 340 | > 340 | 1.6 | 0.3 | 0.67 | CCCCCOC(=O)N1CCN(C(=O)[C@H](CCC(=O)O)NC(=O)c2cc(N3CCC(CC(=O)NCC)CC3)nc(-c3ccccc3)n2)CC1
> 340 | > 340 | 0.5 | 0.2 | 0.69 | CCCCCOC(=O)N1CCN(C(=O)[C@H](CCC(=O)O)NC(=O)c2cc(N3CCC(N)CC3)nc(-c3ccccc3)n2)CC1
> 340 | > 340 | 2.1 | 0.5 | 2 | CCCCOC(=O)N1CCN(C(=O)[C@H](CCC(=O)O)NC(=O)c2cc(N3CCC(CCOC)CC3)nc(-c3ccccc3)n2)CC1
> 340 | > 340 | 2.7 | 0.4 | 1.4 | CCCCOC(=O)N1CCN(C(=O)[C@H](CCC(=O)O)NC(=O)c2cc(N3CCC(OC)CC3)nc(-c3ccccc3)n2)CC1
> 340 | > 340 | 1.4 | 0.3 | 2 | CCCCCOC(=O)N1CCN(C(=O)[C@H](CCC(=O)O)NC(=O)c2cc(N3CCNCC3)nc(-c3ccccc3)n2)CC1

Continued, molecule first:

Structure (SMILES) | fold change (FC) [1] | fold change (FC) [2] | Ratio IC50 (P2Y purinoceptor 12 [3]) | Ratio IC50 (P2Y purinoceptor 12 [4]) | Ki (P2Y purinoceptor 12 [5]) [nM]
CCCCCOC(=O)N1CCN(C(=O)[C@H](CCC(=O)O)NC(=O)c2nc(-c3ccccc3)cc(N3CCN(C)CC3)n2)CC1 | > 340 | > 340 | 8.1 | 1.8 | 11
CCCCCOC(=O)N1CCN(C(=O)[C@H](CCC(=O)O)NC(=O)c2cc(OCC3CCNCC3)nc(-c3ccccc3)n2)CC1 | > 340 | > 340 | 1.7 | 0.3 | 2.2
CCCCCOC(=O)N1CCN(C(=O)[C@H](CCC(=O)O)NC(=O)c2cc(NCCOC)nc(-c3ccccc3)n2)CC1 | > 340 | > 340 | 2.2 | 0.5 | 1.2
CCCCOC(=O)N1CCN(C(=O)[C@H](CCC(=O)O)NC(=O)c2cc(OC3CCNCC3)nc(-c3ccccc3)n2)CC1 | > 340 | > 340 | 1.7 | 0.3 | 11
CCCCCOC(=O)N1CCN(C(=O)[C@H](CCC(=O)O)NC(=O)c2nc(-c3ccccc3)cc(N3CCN(CCOC)CC3)n2)CC1 | > 340 | > 340 | 8.3 | 1.6 | 12
CCCCCOC(=O)N1CCN(C(=O)[C@H](CCC(=O)O)NC(=O)c2cc(N3CCC(N4CCOCC4)CC3)nc(-c3ccccc3)n2)CC1 | > 340 | > 340 | 0.7 | 0.2 | 2.9
CCCCOC(=O)N1CCN(C(=O)[C@H](CCC(=O)O)NC(=O)c2cc(OC3CCN(C(C)C)CC3)nc(-c3ccccc3)n2)CC1 | > 340 | > 340 | 2.8 | 0.8 | 19
CCCCCOC(=O)N1CCN(C(=O)[C@H](CCC(=O)O)NC(=O)c2nc(-c3ccccc3)cc(N3CCC(CNCC)CC3)n2)CC1 | > 340 | > 340 | 1.6 | 0.4 | 11
CCCCCOC(=O)N1CCN(C(=O)[C@H](CCC(=O)O)NC(=O)c2cc(N3CCC(CCN4CCCC4)CC3)nc(-c3ccccc3)n2)CC1 | > 340 | > 340 | 0.5 | 0.1 | 2.1
CCCCCOC(=O)N1CCN(C(=O)[C@H](CCC(=O)O)NC(=O)c2nc(-c3ccccc3)cc(N3CCC(CNC)CC3)n2)CC1 | > 340 | > 340 | 1 | 0.4 | 11
CCCCCOC(=O)N1CCN(C(=O)[C@H](CCC(=O)O)NC(=O)c2nc(-c3ccccc3)cc(N3CCC(N)CC3)n2)CC1 | > 340 | > 340 | 3.1 | 0.6 | 8.4
CCCCCOC(=O)N1CCN(C(=O)[C@H](CCC(=O)O)NC(=O)c2nc(OCC3CCN(C)CC3)cc(-c3ccccc3)n2)CC1 | > 340 | > 340 | 4.4 | 0.8 | 12
CCCCCOC(=O)N1CCN(C(=O)[C@H](CCC(=O)O)NC(=O)c2nc(-c3ccccc3)cc(N3CCN(CC(=O)N(C)C)CC3)n2)CC1 | > 340 | > 340 | 3.5 | 0.8 | 6.8
CCCCCOC(=O)N1CCN(C(=O)[C@H](CCC(=O)O)NC(=O)c2cc(N3CCC(CC(=O)N4CCCC4)CC3)nc(-c3ccccc3)n2)CC1 | > 340 | > 340 | 2 | 0.3 | 1.6
CCCCCOC(=O)N1CCN(C(=O)[C@H](CCC(=O)O)NC(=O)c2cc(OCC3CCN(C)CC3)nc(-c3ccccc3)n2)CC1 | > 340 | > 340 | 3.7 | 0.5 | 5.7
CCCCCOC(=O)N1CCN(C(=O)[C@H](CCC(=O)O)NC(=O)c2cc(NCCCN(C)C)nc(-c3ccccc3)n2)CC1 | > 340 | > 340 | 1.7 | 0.6 | 4.8
CCCCOC(=O)N1CCN(C(=O)[C@H](CCC(=O)O)NC(=O)c2cc(OCC3CCN(C)CC3)nc(-c3ccccc3)n2)CC1 | > 340 | > 340 | 3.7 | 0.9 | 15
CCCCCOC(=O)N1CCN(C(=O)[C@H](CCC(=O)O)NC(=O)c2nc(-c3ccccc3)cc(N3CCC(N4CCCC4)CC3)n2)CC1 | > 340 | > 340 | 2.4 | 0.4 | 7.4
